From ChEMBL document CHEMBL1142492 (J Med Chem, 2008)

Tests used:
[1] = target: Phosphatidylinositol 4,5-bisphosphate 3-kinase catalytic subunit beta isoform (Homo sapiens) (UniProt P42338); assay: Inhibition of PIK3CB at 3 uM
[2] = target: Dual specificity protein kinase CLK2 (Homo sapiens) (UniProt P49760); assay: Inhibition of CLK2 at 3 uM
[3] = target: High affinity nerve growth factor receptor (Homo sapiens) (UniProt P04629); assay: Inhibition of TRKA at 3 uM
[4] = target: Serine/threonine-protein kinase pim-3 (Homo sapiens) (UniProt Q86V86); assay: Inhibition of PIM3 at 3 uM
[5] = target: Inhibitor of nuclear factor kappa-B kinase subunit alpha (Homo sapiens) (UniProt O15111); assay: Inhibition of IKK-alpha at 3 uM
[6] = target: Rho-associated protein kinase 2 (Homo sapiens, UniProt O75116); assay: Inhibition of ROCK2
[7] = target: cGMP-dependent protein kinase 1 (Homo sapiens) (UniProt Q13976); assay: Inhibition of PRKG1 at 3 uM
[8] = species: Rattus norvegicus; details: 3 uM
[9] = target: Histamine H2 receptor (Homo sapiens) (UniProt P25021); assay: Inhibition of human histamine H2 receptor at 3 uM
Summary of the method: (§1)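 Counter-screen binding/enzyme panel at single 3 μM, n=2; results as percent inhibition. Species per target as listed (rat NMDA, GABAA sites; human receptors, transporters; rabbit ACE).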

[10] = target: Mitogen-activated protein kinase kinase kinase 12 (DLK) (Homo sapiens) (UniProt Q12852); assay: Inhibition of DLK at 3 uM
[11] = target: Tyrosine-protein kinase Blk (Homo sapiens) (UniProt P51451); assay: Inhibition of BLK at 3 uM
[12] = target: Serine/threonine-protein kinase PLK1 (Homo sapiens) (UniProt P53350); assay: Inhibition of PLK1 at 3 uM
[13] = target: Mitogen-activated protein kinase kinase kinase 9 (Homo sapiens) (UniProt P80192); assay: Inhibition of MLK1 at 3 uM
Sequence of Mitogen-activated protein kinase kinase kinase 9 (Homo sapiens) (P80192 whole entry, looked up, canonical isoform): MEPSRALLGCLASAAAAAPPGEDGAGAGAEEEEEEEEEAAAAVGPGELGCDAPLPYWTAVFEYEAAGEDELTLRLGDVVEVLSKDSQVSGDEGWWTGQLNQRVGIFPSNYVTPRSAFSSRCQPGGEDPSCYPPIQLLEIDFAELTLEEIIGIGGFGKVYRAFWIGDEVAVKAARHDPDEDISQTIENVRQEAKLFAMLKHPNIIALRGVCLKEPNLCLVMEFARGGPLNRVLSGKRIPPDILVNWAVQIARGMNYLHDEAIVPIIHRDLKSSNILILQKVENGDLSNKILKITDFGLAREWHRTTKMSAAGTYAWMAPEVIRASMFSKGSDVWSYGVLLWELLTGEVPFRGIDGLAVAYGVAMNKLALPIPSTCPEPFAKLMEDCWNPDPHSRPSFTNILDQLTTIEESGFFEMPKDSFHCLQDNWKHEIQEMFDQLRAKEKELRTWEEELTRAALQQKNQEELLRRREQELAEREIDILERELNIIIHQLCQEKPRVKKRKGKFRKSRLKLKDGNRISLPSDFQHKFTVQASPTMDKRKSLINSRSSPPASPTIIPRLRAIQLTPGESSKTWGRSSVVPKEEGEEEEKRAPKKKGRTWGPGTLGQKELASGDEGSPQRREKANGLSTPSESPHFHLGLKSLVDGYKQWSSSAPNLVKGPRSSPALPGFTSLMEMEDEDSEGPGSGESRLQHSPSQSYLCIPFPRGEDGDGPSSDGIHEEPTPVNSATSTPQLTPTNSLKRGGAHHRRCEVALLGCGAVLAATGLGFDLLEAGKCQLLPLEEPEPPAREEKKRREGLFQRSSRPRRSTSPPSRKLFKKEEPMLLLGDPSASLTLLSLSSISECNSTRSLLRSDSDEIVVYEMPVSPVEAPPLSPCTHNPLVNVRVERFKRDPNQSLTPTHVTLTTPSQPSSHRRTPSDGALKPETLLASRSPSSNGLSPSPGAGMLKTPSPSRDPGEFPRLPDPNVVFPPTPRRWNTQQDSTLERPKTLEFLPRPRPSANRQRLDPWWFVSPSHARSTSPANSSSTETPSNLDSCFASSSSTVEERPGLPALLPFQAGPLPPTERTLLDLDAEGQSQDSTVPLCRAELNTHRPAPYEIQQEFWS

[14] = target: Casein kinase I isoform gamma-2 (Homo sapiens) (UniProt P78368); assay: Inhibition of CSNK1G2 at 3 uM
[15] = Clearance in Sprague-Dawley rat at 1 mg/kg, iv; details: in vivo
[16] = target: Serine/threonine-protein kinase D2 (Homo sapiens) (UniProt Q9BZL6); assay: Inhibition of PRKD2 at 3 uM
[17] = target: Serine/threonine-protein kinase 17B (Homo sapiens) (UniProt O94768); assay: Inhibition of DRAK2 at 3 uM
[18] = target: cAMP-dependent protein kinase catalytic subunit alpha (Homo sapiens) (UniProt P17612); assay: Inhibition of PKAC-alpha at 3 uM
[19] = target: Cyclin-dependent kinase 14 (Homo sapiens) (UniProt O94921); assay: Inhibition of PFTK1 at 3 uM
[20] = target: Muscarinic acetylcholine receptor M3 (Homo sapiens) (UniProt P20309); assay: Inhibition of human muscarinic M3 receptor at 3 uM
[21] = target: Cyclin-dependent kinase 11B (Homo sapiens) (UniProt P21127); assay: Inhibition of CDC2L1 at 3 uM
[22] = tested on: Tyrosine-protein kinase ABL1 (Homo sapiens), P00519 [M351T]; assay: Inhibition of ABL1 M351T mutant at 3 uM
[23] = target: Aurora kinase B (Homo sapiens) (UniProt Q96GD4); assay: Inhibition of AURKB at 3 uM
[24] = tested on: Mast/stem cell growth factor receptor Kit (Homo sapiens), P10721 [V559D]; assay: Inhibition of KIT V559D mutant at 3 uM
[25] = target: cAMP-dependent protein kinase catalytic subunit beta (Homo sapiens) (UniProt P22694); assay: Inhibition of PKAC-beta at 3 uM
[26] = target: Protein kinase C epsilon type (Homo sapiens) (UniProt Q02156); assay: Inhibition of PRKCE at 3 uM
[27] = target: Alpha-1D adrenergic receptor (Homo sapiens) (UniProt P25100); assay: Inhibition of human adrenergic Alpha-1D receptor at 3 uM; summary of the method: as §1
[28] = target: Pro-epidermal growth factor (Homo sapiens) (UniProt P01133); assay: Inhibition of human EGF at 3 uM; summary of the method: as §1
Sequence of Pro-epidermal growth factor (Homo sapiens) (P01133 whole entry): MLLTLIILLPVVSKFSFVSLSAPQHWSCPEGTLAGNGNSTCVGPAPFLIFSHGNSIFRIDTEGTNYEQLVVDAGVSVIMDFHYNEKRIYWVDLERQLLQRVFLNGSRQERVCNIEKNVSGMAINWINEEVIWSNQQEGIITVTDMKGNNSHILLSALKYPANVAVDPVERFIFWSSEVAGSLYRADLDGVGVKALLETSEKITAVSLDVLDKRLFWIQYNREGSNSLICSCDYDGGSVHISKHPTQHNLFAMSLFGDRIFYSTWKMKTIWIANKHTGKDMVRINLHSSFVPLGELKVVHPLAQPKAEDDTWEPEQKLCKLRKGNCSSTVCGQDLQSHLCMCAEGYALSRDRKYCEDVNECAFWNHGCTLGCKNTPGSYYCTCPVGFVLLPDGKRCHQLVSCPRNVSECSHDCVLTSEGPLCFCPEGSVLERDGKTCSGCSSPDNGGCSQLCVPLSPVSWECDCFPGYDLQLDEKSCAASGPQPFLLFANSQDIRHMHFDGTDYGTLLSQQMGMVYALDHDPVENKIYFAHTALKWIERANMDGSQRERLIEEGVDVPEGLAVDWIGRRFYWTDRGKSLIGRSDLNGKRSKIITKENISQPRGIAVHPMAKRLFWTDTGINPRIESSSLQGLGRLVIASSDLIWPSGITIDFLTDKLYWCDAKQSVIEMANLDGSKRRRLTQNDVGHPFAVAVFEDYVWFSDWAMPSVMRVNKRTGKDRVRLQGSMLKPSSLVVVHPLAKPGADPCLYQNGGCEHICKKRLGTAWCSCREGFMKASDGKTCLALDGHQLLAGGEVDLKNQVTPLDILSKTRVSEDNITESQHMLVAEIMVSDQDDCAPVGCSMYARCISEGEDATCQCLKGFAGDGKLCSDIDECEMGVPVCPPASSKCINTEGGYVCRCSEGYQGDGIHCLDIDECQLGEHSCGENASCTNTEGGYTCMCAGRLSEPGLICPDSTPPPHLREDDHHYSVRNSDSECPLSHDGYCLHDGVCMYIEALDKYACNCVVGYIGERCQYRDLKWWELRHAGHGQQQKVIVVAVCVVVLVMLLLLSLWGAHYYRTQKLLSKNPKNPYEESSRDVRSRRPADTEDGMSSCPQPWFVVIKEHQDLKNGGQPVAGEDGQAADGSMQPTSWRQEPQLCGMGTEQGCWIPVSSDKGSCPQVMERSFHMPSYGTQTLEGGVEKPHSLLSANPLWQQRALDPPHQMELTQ

[29] = target: Serine/threonine-protein kinase PLK4 (Homo sapiens) (UniProt O00444); assay: Inhibition of PLK4 at 3 uM
[30] = tested on: Proto-oncogene tyrosine-protein kinase receptor Ret (Homo sapiens), P07949 [M918T]; assay: Inhibition of RET M918T mutant at 3 uM
[31] = species: Rattus norvegicus; details: 3 uM; remark: listed apart in the source
[32] = target: Protein kinase C eta type (Homo sapiens) (UniProt P24723); assay: Inhibition of PRKCH at 3 uM
[33] = target: MAP kinase-interacting serine/threonine-protein kinase 1 (Homo sapiens) (UniProt Q9BUB5); assay: Inhibition of MKNK1 at 3 uM
[34] = target: Myosin light chain kinase 2, skeletal/cardiac muscle (Homo sapiens) (UniProt Q9H1R3); assay: Inhibition of MYLK2 at 3 uM
[35] = in vivo; details: Sprague-Dawley, rat, po, 2 mg/kg
[36] = target: Atypical kinase COQ8B, mitochondrial (Homo sapiens) (UniProt Q96D53); assay: Inhibition of ADCK4 at 3 uM
Sequence of Atypical kinase COQ8B, mitochondrial (Homo sapiens) (Q96D53 whole entry): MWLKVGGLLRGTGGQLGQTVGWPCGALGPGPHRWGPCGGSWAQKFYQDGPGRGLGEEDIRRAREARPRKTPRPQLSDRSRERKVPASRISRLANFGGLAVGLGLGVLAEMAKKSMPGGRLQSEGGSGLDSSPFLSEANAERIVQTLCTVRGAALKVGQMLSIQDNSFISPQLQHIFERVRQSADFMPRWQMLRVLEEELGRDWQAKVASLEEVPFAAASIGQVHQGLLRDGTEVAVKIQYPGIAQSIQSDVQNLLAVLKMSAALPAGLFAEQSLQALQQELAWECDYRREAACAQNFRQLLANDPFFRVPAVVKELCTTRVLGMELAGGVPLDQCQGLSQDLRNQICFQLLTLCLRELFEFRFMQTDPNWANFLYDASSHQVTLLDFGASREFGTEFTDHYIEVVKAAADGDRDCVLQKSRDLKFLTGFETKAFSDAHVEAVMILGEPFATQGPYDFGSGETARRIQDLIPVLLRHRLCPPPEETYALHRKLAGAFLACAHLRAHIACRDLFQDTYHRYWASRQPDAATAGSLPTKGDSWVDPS

[37] = Volume of distribution in Sprague-Dawley rat at 1 mg/kg, iv; details: in vivo
[38] = target: Serine/threonine-protein kinase TAO3 (Homo sapiens) (UniProt Q9H2K8); assay: Inhibition of TAOK3 at 3 uM
[39] = target: Serine/threonine-protein kinase LATS1 (Homo sapiens) (UniProt O95835); assay: Inhibition of LATS1 at 3 uM
[40] = target: Tyrosine-protein kinase BTK (Homo sapiens) (UniProt Q06187); assay: Inhibition of BTK at 3 uM
[41] = target: Myosin light chain kinase, smooth muscle (Homo sapiens) (UniProt Q15746); assay: Inhibition of MLCK at 3 uM
Sequence of Myosin light chain kinase, smooth muscle (Homo sapiens) (Q15746 whole entry): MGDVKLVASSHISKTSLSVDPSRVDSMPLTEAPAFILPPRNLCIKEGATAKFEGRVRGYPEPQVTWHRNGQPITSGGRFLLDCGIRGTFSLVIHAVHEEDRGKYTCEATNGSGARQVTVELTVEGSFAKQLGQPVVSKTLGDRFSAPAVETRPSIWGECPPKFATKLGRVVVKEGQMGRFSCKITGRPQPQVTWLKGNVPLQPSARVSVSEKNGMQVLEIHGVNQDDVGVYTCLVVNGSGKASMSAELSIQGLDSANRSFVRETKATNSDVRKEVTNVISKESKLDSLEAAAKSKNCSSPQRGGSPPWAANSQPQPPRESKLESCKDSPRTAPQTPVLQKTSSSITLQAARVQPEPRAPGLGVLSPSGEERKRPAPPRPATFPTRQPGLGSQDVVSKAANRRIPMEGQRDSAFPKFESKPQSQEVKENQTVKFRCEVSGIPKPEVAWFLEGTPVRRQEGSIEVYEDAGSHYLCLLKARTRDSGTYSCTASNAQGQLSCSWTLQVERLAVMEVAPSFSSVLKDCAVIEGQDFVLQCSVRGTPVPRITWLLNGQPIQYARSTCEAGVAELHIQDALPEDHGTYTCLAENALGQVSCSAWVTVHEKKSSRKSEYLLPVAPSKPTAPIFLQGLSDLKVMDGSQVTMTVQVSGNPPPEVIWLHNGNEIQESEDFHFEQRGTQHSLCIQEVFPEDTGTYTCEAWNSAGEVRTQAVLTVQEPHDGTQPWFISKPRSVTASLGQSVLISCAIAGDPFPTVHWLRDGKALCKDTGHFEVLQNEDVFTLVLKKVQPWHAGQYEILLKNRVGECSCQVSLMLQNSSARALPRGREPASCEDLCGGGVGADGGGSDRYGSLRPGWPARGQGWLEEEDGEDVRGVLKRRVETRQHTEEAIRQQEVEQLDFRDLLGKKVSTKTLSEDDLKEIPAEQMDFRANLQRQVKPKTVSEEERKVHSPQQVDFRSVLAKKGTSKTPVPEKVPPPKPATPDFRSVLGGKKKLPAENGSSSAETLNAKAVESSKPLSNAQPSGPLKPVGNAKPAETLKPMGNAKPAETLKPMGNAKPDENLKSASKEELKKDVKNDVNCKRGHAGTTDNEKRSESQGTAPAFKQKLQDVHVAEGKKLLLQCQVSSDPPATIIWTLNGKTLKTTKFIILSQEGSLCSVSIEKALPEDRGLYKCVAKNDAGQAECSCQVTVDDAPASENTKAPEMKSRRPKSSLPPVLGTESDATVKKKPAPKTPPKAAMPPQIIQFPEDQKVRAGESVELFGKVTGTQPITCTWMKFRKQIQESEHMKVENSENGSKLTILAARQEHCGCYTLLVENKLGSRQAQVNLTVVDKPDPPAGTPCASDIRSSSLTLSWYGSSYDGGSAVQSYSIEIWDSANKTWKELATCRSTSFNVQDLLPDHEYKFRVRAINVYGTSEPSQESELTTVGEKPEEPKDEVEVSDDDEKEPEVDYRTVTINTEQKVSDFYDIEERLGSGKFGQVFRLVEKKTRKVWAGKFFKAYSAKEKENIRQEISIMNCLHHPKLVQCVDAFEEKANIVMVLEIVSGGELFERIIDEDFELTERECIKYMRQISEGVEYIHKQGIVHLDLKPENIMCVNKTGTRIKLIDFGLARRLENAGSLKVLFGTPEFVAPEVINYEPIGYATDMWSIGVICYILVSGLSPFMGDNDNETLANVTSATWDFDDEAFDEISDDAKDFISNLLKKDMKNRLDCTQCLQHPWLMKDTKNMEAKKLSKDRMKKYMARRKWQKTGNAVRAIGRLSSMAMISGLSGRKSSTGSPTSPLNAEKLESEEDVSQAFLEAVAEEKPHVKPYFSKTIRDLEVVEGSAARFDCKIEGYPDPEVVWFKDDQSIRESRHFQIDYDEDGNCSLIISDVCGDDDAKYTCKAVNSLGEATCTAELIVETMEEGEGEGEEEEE

[42] = target: Calcium/calmodulin-dependent protein kinase type II subunit alpha (Homo sapiens) (UniProt Q9UQM7); assay: Inhibition of CAMK2A at 3 uM
[43] = target: 5'-AMP-activated protein kinase catalytic subunit alpha-1 (Homo sapiens) (UniProt Q13131); assay: Inhibition of AMPKalpha1 at 3 uM
[44] = target: Activin receptor type-1-like (Homo sapiens) (UniProt P37023); assay: Inhibition of ACVRL1 at 3 uM
[45] = target: SRSF protein kinase 1 (Homo sapiens) (UniProt Q96SB4); assay: Inhibition of SRPK1 at 3 uM
[46] = target: Epidermal growth factor receptor (Homo sapiens) (UniProt P04626+P00533+Q15303+P21860); assay: Inhibition of EGFR S752-I759del mutant at 3 uM; format: protein assay
Summary of the method: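 Single-concentration kinase panel scoring: each value is the percentage of enzyme activity remaining relative to a DMSO-only control. An activity statistically indistinct from DMSO control was scored "no hit".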

CN(C)CCOc1cc(-c2cn[nH]c2)ccc1NC(=O)C1COc2ccccc2O1 (stereo unspecified) [SR-3677]
inhibition [1]: < 10% | inhibition [2]: 70% | inhibition [3]: < 10% | inhibition [4]: < 10% | inhibition [5]: < 10% | IC50 [6]: 3.2 nM | inhibition [7]: < 10% | inhibition [8]: 14% | inhibition [9]: 1% | inhibition [10]: < 10% | inhibition [11]: < 10% | inhibition [12]: < 10% | inhibition [13]: < 10% | inhibition [14]: < 10% | clearance [15]: 61 mL/min/kg | inhibition [16]: < 10% | inhibition [17]: < 10% | inhibition [18]: < 10% | inhibition [19]: < 10% | inhibition [20]: 3% | inhibition [21]: < 10% | inhibition [22]: < 10% | inhibition [23]: < 10% | inhibition [24]: < 10% | inhibition [25]: < 10% | inhibition [26]: < 10% | inhibition [27]: 43% | inhibition [28]: -1% | inhibition [29]: < 10% | inhibition [30]: < 10% | inhibition [31]: -4% | inhibition [32]: < 10% | inhibition [33]: < 10% | inhibition [34]: < 10% | Cmax [35]: 50 nM | inhibition [36]: < 10% | Vd [37]: 3 L/kg | inhibition [38]: < 10% | inhibition [39]: < 10% | inhibition [40]: < 10% | inhibition [41]: < 10% | inhibition [42]: < 10% | inhibition [43]: < 10% | inhibition [44]: < 10% | inhibition [45]: < 10% | inhibition [46]: < 10%
